Most compounds without a hit are left out; they make up all but 6.8% or so of the library.
core dimer inh = HCV core protein dimerization inhibition; TR-FRET GST/Flag-core106 dimerization, 1536-well; inhibition, % at 5 µM; 300,000 compounds, 0.33% hits; AID 1899;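 active means inhibition above the mean of all tested compounds plus 3 SD, set per screening campaign, cut at about 45% in these data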
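System: GST-tagged and Flag-tagged HCV core protein residues 1-106 / Input: core106 proteins, GST 13.5 nM and Flag 17 nM / Buffer or medium: KF-containing HEPES buffer, pH 7.45, DTT, CHAPS, BSA / Probe or stimulus: Eu-anti-GST and XL665-anti-Flag labelled anti-tag antibodies / Schedule: 4 h, 22.5 °C incubation / Technique: TR-FRET 671 and 617 nm emission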
PHOSPHO1 block = PHOSPHO1 (human) inhibition; inhibition, % at 13.3 µM; recombinant PHOSPHO1, absorbance phosphatase assay; 290,000 compounds, 1.1% hits; AID 1565; in the data active means inhibition above about 60%
Target sequence (Q8TCT1 whole entry, looked up): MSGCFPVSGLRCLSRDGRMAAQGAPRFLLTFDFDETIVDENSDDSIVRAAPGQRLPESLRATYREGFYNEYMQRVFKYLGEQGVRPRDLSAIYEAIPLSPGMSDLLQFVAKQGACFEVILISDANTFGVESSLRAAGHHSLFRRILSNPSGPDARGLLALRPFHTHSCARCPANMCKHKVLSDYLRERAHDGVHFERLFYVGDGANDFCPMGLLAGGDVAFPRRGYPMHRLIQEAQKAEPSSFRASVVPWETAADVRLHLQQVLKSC
ALR H2O2 inh = blocks human ALR sulfhydryl oxidase activity. P55789. purified ALR, DTT oxidation, H2O2 HRP-luminol luminescence. 290,000 compounds, 3.8% hits. inhibition, % (no concentration beside the values);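 active means mean replicate inhibition above about 79%, with every replicate also reaching it, limit read from the data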
Target sequence (P55789 whole entry, looked up): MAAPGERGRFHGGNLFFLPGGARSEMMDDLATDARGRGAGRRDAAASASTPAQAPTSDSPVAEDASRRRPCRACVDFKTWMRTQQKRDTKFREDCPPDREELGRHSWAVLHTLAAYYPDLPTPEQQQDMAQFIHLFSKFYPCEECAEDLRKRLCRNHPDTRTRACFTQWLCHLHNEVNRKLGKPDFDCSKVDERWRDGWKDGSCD
HSF1 inh = HSF1 inhibition; NIH3T3-HGL HSE-luciferase, MG132-induced, luminescence 8 h; hits give low values; activity change, negative = inhibition, % at 7.5 µM (by protocol); 300,000 compounds, 0.77% hits; AID 2098;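 active means more than half of replicate wells show activity change below -50%, luminescence cut by over half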;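 further: luciferase reports HSF-1 transcriptional activity via heat shock element; 0% = median of DMSO wells and -100% = zero luminescence signal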
AI-2 QS mod = Vibrio harveyi AI-2 quorum sensing modulation | 300,000 compounds, 0.4% hits | Vibrio harveyi JMH597 AI-2 luminescence/OD600 ratio, 9 h; hits give low values; strain lacks LuxN and CqsS sensors; 0 = neutral-control median | activity change, % at 7.5 µM; in the data active means activity change below about -75%, passing the limit was not always enough;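 further: luminescence divided by OD600 gain over 9 h not by final OD600 alone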
HSF-1 act = increases HSF-1 driven luciferase reporter signal. NIH3T3-HGL HSF-1 luciferase reporter, MG132, 8 h; 100% = twice DMSO control signal. activation, % at 9 µM. 300,000 compounds, 1.7% hits. AID 504408;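 active means mean replicate activation of at least 50% with a set share of replicates each reaching 50%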;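 further: 0% = median of the neutral control wells and 100% = twice that signal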
* = called active by the depositor; ? = inconclusive; . = no result shown.

SMILES | core dimer inh | PHOSPHO1 block | ALR H2O2 inh | HSF1 inh | AI-2 QS mod | HSF-1 act
Cc1ccc2nc(SCC(=O)Nc3cccc(Cl)c3)nc(=O)n2c1 | 0 | . | 97* | 6 | 29 | 9
COCCCNC(=S)Nc1ccc(N2CCCCC2)cc1 | 5 | -19 | 98* | 18 | 11 | 27
CCn1ncc(Br)c1C(=O)NC1CCCCCCC1 | . | 41 | -18 | 0 | 29 | 18
Cn1c(C(=O)NCc2cccnc2)cc2sc(Cl)cc21 | -6 | -60 | 94* | 0 | 11 | 11
O=C(Nc1csc([N+](=O)[O-])c1)Nc1c(Cl)cccc1Cl | -9 | 37 | -5 | 15 | -7 | 21
Cc1ccccc1Nc1nc(CSc2nnc(-c3ccoc3C)n2C)cs1 | 17 | 69* | 97* | -8 | 9 | -30
COc1ccccc1NC(=O)c1ccc(SCC(=O)NCc2ccccc2Cl)c([N+](=O)[O-])c1 | 53* | 0 | 2 | 0 | 23 | 6
CCN(CC)S(=O)(=O)c1cccc(-c2nnc(SCc3nc4ccccc4s3)o2)c1 | 3 | -5 | -26 | 40 | 50 | 62*
CCCc1cc(=O)[nH]c(SCCc2ccccc2)n1 | -2 | 29 | -21 | 20 | 10 | 26
CC(C)CC(=O)Nc1ccc(S(=O)(=O)Nc2nccs2)cc1 | -1 | . | 0 | -2 | 18 | -4
C=CCOC(=O)c1ccc(N2CCN(c3ccccc3)CC2)nc1 | 4 | 33 | 9 | 12 | 23 | 19
COc1cc(O)c(C(CCN2CCCC(C)C2)c2ccc(N(C)C)cc2)c(OC)c1 (configuration not stated) | 1 | -19 | 98* | 0 | 5 | -2
Cc1ccc(OCc2nnc(SCC(=O)C(C)(C)C)n2Cc2ccco2)cc1 | 7 | 61* | 17 | -4 | 24 | 19
COc1cccc(C2c3[nH]c4ccccc4c3C[C@H]3C(=O)N(CCCO)CC(=O)N23)c1OC (some centres not stated) | -8 | 39 | 27 | 5 | 2 | 0
N#CC1=C(N)NC(=S)C(C(N)=O)C1c1ccccc1F (configuration not stated) | -19 | 13 | 84* | 2 | 24 | 12
CCCC(C)C(=O)Nc1nc(C)c(-c2csc(Nc3cc(Cl)ccc3C)n2)s1 (configuration not stated) | -85 | 74* | -10 | 3 | 27 | -5
CCOc1cc(C)c(C(C)C)cc1S(=O)(=O)n1cnc(C)c1 | 1 | 22 | -13 | 23 | 5 | 36
C=CCn1c(SCC(=O)Nc2ccc(Br)cc2)nc(O)c(CC)c1=O | -4 | 24 | 98* | 9 | 43 | -12
CCOc1ccc(CNC(=S)N/N=C/c2cccnc2)cc1 | 10 | 7 | 2 | 6 | 15 | 26
COc1cc(/C=C2\SC(=Nc3ccc(N4CCOCC4)cc3)N(C)C2=O)ccc1OC(C)C(=O)O (configuration not stated) | -5 | 2 | 17 | -9 | 15 | 8
O=C(c1ccc(-c2cccc(Cl)c2Cl)o1)N1CCOCC1 | 0 | -18 | . | 16 | 34 | ?
O=C(CSc1n[nH]c(-c2ccccc2Cl)n1)NCc1cccc(C(=O)O)c1 | -8 | 33 | 1 | . | 24 | .
O=C(N/N=C/c1cccc(F)c1)c1cc(-c2ccco2)nc2ccccc12 | 74* | 44 | 4 | 11 | 5 | -4
CN(C(=S)Nc1ccc(Oc2ccccc2)cc1)c1ccc(O)cc1 | -4 | 9 | 7 | 6 | 1 | -9
Cc1nc2sc(C(c3ccco3)N3CCN(c4ccccc4F)CC3)c(O)n2n1 (configuration not stated) | -2 | 94* | 2 | 8 | -4 | 11
SMILES | core dimer inh | PHOSPHO1 block | ALR H2O2 inh | HSF1 inh | AI-2 QS mod | HSF-1 act
O=C(NC1CCS(=O)(=O)C1)c1ccc(N2CCCCC2)c([N+](=O)[O-])c1 (configuration not stated) | -3 | 37 | -5 | 1 | 18 | -9
CCOc1ccccc1CN1CCCC(CNC(=O)Cc2ccc(OC)cc2)C1 (configuration not stated) | -6 | 3 | . | -4 | -6 | 7
CNc1nc(Cl)c(SC)c(NCc2cccc(OC)c2)n1 | 2 | 15 | -1 | 6 | 15 | 3
Cc1[nH]c2ccc(-c3nnc(SCC(=O)c4ccccc4F)o3)cc2c1C | 11 | 88* | -5 | 1 | 29 | -1
Cn1c(SCC(=O)N/N=C/C=C\c2ccco2)nc2ccccc21 | 5 | 73* | 86* | 5 | 23 | 2
CC(C)(C)OC(=O)NNC(=O)c1ccc(Cl)cc1 | 0 | 19 | -4 | -6 | 14 | -3
CC(=O)Nc1ccc(OCCC[n+]2ccccc2)cc1 | 0 | 60* | -6 | . | 16 | .
Nc1c(C(=O)c2ccccc2)sc2snc(SCC(=O)c3ccccc3)c12 | 19 | 32 | 21 | 51 | 14 | 111*
CCNC(=O)CNC(=O)c1nn(Cc2ccccc2)c(=O)c2ccccc12 | 3 | 28 | -4 | -71* | 12 | -76
Cc1cccc(CN2CCC(C(=O)Nc3cccc(-c4cccc(F)c4)c3)CC2)n1 | -1 | -22 | -3 | -4 | -14 | -4
Cc1cc(N2CCCC2)ccc1NC(=O)CN1C(=O)NC2(CCCCC2)C1=O | -10 | . | 93* | 1 | 21 | 3
COC(=O)c1ccc(NC(=O)CSc2nnc(-c3ccccc3)n2C)cc1 | 0 | -13 | . | -67* | 14 | -75
CC(C)C[C@H](NC(=O)c1nc[nH]c1C(=O)N1CCN(C(=O)OC(C)(C)C)CC1)C(=O)OCc1ccccc1 | -16 | -3 | -31 | -7 | 16 | -11
N#Cc1cc(C(=O)c2cc(F)ccc2O)cn(-c2nccs2)c1=O | 48* | -5 | 33 | 6 | 20 | -15
Nn1c(Cc2cccc3ccccc23)n[nH]c1=S | -5 | 40 | 64 | -6 | 2 | -19
Cc1cccc(C)c1C(=NCCCN(C)C)c1ccccc1 | -8 | 4 | -4 | -5 | -2 | 1
O=C1CC(c2ccccc2Cl)c2c(sc3c(=O)[nH]c(CCl)nc23)N1 (configuration not stated) | 0 | -8 | 7 | 6 | 7 | 4
CN(CCCN1c2ccccc2CCc2ccccc21)CC(=O)c1ccc(Cl)cc1 | 1 | . | 98* | -2 | -3 | -10
Cc1c(NC(=S)N/N=C/c2ccc(O)cc2)c(=O)n(-c2ccccc2)n1C | -7 | -5 | 99* | 2 | 31 | -6
Cc1ccccc1-c1nnc(CS(=O)(=O)c2ccccc2)o1 | -7 | 20 | -4 | 76 | . | 127*
CCCCN(C)C(=O)C1CCCN(S(=O)(=O)c2ccc3c(c2)oc(=O)n3C)C1 (configuration not stated) | -11 | 25 | -22 | 0 | 23 | 1
COc1ccc2nc(NC(=O)c3ccc([N+](=O)[O-])o3)sc2c1 | 28 | 18 | -16 | 100 | 21 | 132*

Assay outcomes: PubChem BioAssay, several laboratories
